Assay results reported in ChEMBL document CHEMBL3244386, “Synthesis of fused [1,2,6]thiadiazine 1,1-dioxides as potential transition-state analogue inhibitors of xanthine oxidase and guanase” (J Med Chem, 1979).
Calls of active or inactive are those of the source. The calls are words filed in the database; no cut-off is given here.

How the values were obtained:
Oryctolagus cuniculus [1] = species: Oryctolagus cuniculus; experiment: Inhibition of rabbit liver guanase using 13.3 uM guanine as substrate assessed as ([I]/[S])50
In short: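 Rabbit liver guanase in 1.0 mL pH 7.4 0.05 M Tris-HCl with 13.3 µM guanine and varying inhibitor, started by adding enzyme. Guanine loss read at 248 nm. V0/Vi was plotted against [I], and I50 was taken where V0/Vi = 2, then expressed relative to the substrate level. Values were reproducible within ±20%.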

Oryctolagus cuniculus [2] = species: Oryctolagus cuniculus; experiment: Noncompetitive inhibition of rabbit liver guanase using guanine as substrate by Lineweaver-Burk plot analysis
In short: (§1)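 Kinetics used rabbit liver guanase in pH 7.4 0.05 M Tris-HCl, with guanine at 20, 10, 6.4 and 4.8 µM and four inhibitor concentrations, read at 248 nm. Lineweaver–Burk (1/V vs 1/[S]) and Dixon (1/V vs [I]) plots were drawn. Ki was taken from the Dixon x-intercept ([…]).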

[3] = molecular target: T1, Xanthine dehydrogenase/oxidase (Homo sapiens, UniProt P47989); experiment: Inhibition of xanthine oxidase (unknown origin) assessed as conversion of xanthine to uric acid under anaerobic condition at 5 X 10^-4 M after 1 hr; details: 500 µM
T1 sequence (P47989 whole entry): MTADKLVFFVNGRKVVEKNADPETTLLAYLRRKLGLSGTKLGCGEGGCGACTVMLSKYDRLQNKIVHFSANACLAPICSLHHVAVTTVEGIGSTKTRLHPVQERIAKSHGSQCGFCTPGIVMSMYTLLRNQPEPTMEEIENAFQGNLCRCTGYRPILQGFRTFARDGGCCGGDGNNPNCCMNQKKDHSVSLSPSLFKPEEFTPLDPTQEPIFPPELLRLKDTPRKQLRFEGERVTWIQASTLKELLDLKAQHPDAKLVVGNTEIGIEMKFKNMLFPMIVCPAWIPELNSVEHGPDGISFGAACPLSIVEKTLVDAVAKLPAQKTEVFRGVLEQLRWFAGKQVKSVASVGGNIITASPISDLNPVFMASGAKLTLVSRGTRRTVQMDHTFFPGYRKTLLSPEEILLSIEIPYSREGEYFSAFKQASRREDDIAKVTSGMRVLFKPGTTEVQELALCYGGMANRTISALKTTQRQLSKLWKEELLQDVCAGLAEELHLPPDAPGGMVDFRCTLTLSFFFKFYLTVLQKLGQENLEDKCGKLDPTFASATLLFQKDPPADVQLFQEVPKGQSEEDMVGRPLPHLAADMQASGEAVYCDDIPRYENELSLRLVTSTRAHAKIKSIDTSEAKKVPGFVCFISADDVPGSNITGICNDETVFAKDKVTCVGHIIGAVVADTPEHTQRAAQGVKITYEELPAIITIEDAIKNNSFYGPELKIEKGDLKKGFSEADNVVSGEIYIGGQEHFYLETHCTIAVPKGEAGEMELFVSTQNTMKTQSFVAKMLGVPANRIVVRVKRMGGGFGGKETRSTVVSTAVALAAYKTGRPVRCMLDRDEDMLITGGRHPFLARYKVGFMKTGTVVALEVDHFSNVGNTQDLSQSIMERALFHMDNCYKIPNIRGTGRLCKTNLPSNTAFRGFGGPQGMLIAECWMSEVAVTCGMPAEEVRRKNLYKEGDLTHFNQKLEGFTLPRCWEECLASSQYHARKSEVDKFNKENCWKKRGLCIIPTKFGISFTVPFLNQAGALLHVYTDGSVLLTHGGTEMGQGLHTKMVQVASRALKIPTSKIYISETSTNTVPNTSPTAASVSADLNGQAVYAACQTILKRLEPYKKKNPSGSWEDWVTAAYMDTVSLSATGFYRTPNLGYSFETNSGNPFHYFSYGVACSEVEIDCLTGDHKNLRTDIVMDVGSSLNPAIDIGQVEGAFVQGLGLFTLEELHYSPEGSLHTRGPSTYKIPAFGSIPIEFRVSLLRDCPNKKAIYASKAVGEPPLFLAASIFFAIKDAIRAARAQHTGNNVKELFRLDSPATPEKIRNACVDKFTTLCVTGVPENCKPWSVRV
In short: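 Reduced-form incubation: xanthine oxidase (50 µL of 1.2 µM), 1.0 mL of a 5 × 10⁻⁴ M compound solution and EDTA in pH 7.4 Tris were purged with N₂. Xanthine was added to reduce the enzyme, and the sealed tube was held 1 h at 25 °C (compound:enzyme 8.3 × 10³). The tube was then opened to air, xanthine added, and the 295 nm initial rate compared with controls.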

[4] = Noncompetitive inhibition of rabbit liver guanase using guanine as substrate by Dixon plot analysis; design: species or system Oryctolagus cuniculus; in short: as §1
[5] = Dissociation constant, pKa of the compound by titrimetric analysis; type: physicochemical
[6] = molecular target: T1, Xanthine dehydrogenase/oxidase; experiment: Inhibition of xanthine oxidase (unknown origin) assessed as conversion of xanthine to uric acid under aerobic condition at 0.5 mM after 1 hr; details: 500 µM
In short: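 Oxidized-form incubation: xanthine oxidase (50 µL of 1.2 µM) was incubated aerobically for 1.0 h with 1.0 mL of a 5 × 10⁻⁴ M compound solution and EDTA in Tris-HCl buffer, total 2.75 mL. Xanthine was then added, and the initial rate of uric acid formation was read at 295 nm against controls without compound.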

Oryctolagus cuniculus [7] = species: Oryctolagus cuniculus; experiment: Inhibition of rabbit liver guanase using guanine as substrate compound treated at 32 times substrate concentration
In short: (§2)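 Rabbit liver guanase assay in 1.0 mL pH 7.4 0.05 M Tris-HCl with 13.3 µM guanine, started by adding enzyme. Guanine disappearance was followed at 248 nm and compared with a reaction run without inhibitor.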

Oryctolagus cuniculus [8] = species: Oryctolagus cuniculus; experiment: Inhibition of rabbit liver guanase using guanine as substrate compound treated at 28 times substrate concentration
In short: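 Rabbit liver guanase, diluted from a 10 mg protein/mL stock, run at pH 7.4 in 0.05 M Tris-HCl with 13.3 µM guanine as substrate. Inhibitor was added at varying amounts, at least 28 times the substrate concentration. The enzyme was added last to start the reaction. Guanine loss was followed at 248 nm, and velocities were compared with the uninhibited control.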

Oryctolagus cuniculus [9] = species: Oryctolagus cuniculus; experiment: Inhibition of rabbit liver guanase using guanine as substrate at 0.4 mM; in short: as §2
Oryctolagus cuniculus [10] = species: Oryctolagus cuniculus; experiment: Inhibition of rabbit liver guanase using guanine as substrate compound treated at 46 times substrate concentration; in short: as §2

inhibition (INH) [3]	pKa [5]	inhibition (INH) [6]	SMILES	further results
Not Active	3.2	Not Active	NC1=NS(=O)(=O)Nc2nsnc21	Ratio (Oryctolagus cuniculus [1]): 11; inhibition (Oryctolagus cuniculus [2]): Active; Ki [4]: 190 µM
Not Active	4.1	Not Active	NC1=NS(=O)(=O)Nc2[nH]ncc21	inhibition (Oryctolagus cuniculus [7]): inactive
Not Active		Not Active	NC1=NS(=O)(=O)Nc2nc[nH]c21	

The next lines start with the molecule.

SMILES	inhibition (INH) [3]	pKa [5]	inhibition (INH) [6]	further results
O=C1NS(=O)(=O)Nc2[nH]ncc21	Not Active	6.5	Not Active	Ratio (Oryctolagus cuniculus [1]): 15; inhibition (Oryctolagus cuniculus [2]): Active; Ki [4]: 250 µM
O=C1NS(=O)(=O)Nc2nc[nH]c21	Not Active		Not Active	inhibition (Oryctolagus cuniculus [8]): inactive
O=c1[nH]cnc2nsnc12				inhibition (Oryctolagus cuniculus [9]): inactive
NC1=NS(=O)(=O)Nc2[nH]cnc21				inhibition (Oryctolagus cuniculus [10]): inactive
